Experiments:
[1] = target: catalytic domain of PHD2 (residues 181-426) (Homo sapiens, UniProt Q9GZT9); assay: Non-denaturing ESI-MS binding to PHD2 in presence of Fe; conditions: standard conditions; for ESI-MS competition with NOG for binding to PHD2: equimolar NOG; for PHD2-iron-compound complex formation / binding of a second iron in ESI-MS: 2 equiv. Fe(II), 1 equiv. compound
HIF-1α [2] = assay: HIF-1α stabilisation immunoblot in RCC4/VHL cells; type: cell-based, human; conditions: 200 μM and 1mM
HIF-1α [3] = assay: HIF-1α stabilisation immunoblot in Hep3B cells; type: cell-based, human; conditions: for HIF-1α stabilization / HIF-1α stabilization in presence of Fe(II) / Cell-based activity HIF-1α Induction: Hep3B cells, 6 h; for HIF-1α stabilization: absence of added Fe(II); for HIF-1α stabilization in presence of Fe(II): equimolar amount of Fe(II); for Cell-based activity HIF-1α Induction: methyl or ethyl esters (numbers in parentheses) tested, 0.1 mM and 1 mM
Procedure, shortened: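 Confluent human Hep3B hepatoma cells given methyl or ethyl ester forms of test compounds (100 mM DMSO stock) for 6 h under normoxia. Fe(II) experiments added equimolar Fe(II) either at the start or for the final 2 h, with DFO and DMOG as comparators. Whole-cell lysate immunoblots probed with mouse anti-HIF-1α (clone 54).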

[4] = test system: HIF prolyl and asparaginyl hydroxylases; assay: HIF-1α prolyl; type: cell-based, human; conditions: RCC4 cells, 1 mM and 2 mM
Procedure, shortened: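 VHL-defective RCC4 renal carcinoma cells carrying empty vector (RCC4/VA), which cannot degrade HIF-1α by the proteasome, grown to confluence and treated 5 h with test compound from 100 mM DMSO stock. Whole-cell lysate immunoblots probed with Hyp564- and HyAsn803-specific antibodies. Signals normalised to HIF-1α band intensity, with β-tubulin/β-actin as loading controls. DMSO negative and DMOG positive controls.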

PHD2 = PHD2 (Homo sapiens, UniProt Q9GZT9); assay: AlphaScreen PHD2 inhibition assay; type: biochemical; conditions: 10μM and 300μM of compounds
PHD2, sequence (Q9GZT9 181-426): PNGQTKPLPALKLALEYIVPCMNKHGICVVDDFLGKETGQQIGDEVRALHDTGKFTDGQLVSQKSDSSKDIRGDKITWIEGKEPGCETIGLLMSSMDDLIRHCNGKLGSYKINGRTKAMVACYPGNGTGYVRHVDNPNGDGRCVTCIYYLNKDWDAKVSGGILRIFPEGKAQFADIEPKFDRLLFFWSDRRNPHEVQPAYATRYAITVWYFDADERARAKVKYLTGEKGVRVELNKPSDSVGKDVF

catalytic domain of PHD2 (residues 181-426), sequence (Q9GZT9 181-426): as above

O=C(O)/C=C/C(=O)NNC(=O)c1cccnc1 [Compound 9]
ESI-MS competition with NOG for binding to PHD2 [1]: compete effectively with NOG for binding to PHD2

O=C(O)/C=C/C(=O)NNC(=O)c1cc2ccccc2cn1 [Compound 14]
HIF-1α upregulation (HIF-1α [2]): almost no HIF-1α induction

COC(=O)CNC(=O)C(=O)OC [DMOG, Dimethyloxalyl glycine]
HIF-1α stabilization (HIF-1α [3]): induced HIF-1α stabilization | HIF-1α stabilization in presence of Fe(II) (HIF-1α [3]): reduction in HIF-1α stabilization | Cell-based activity HIF-1α Induction (HIF-1α [3]): Active | Inhibition of HIF prolyl-hydroxylation [4]: only partially inhibited

O=C(O)CCCC(=O)NNC(=O)c1ccccn1 [Compound 2]
PHD2-iron-compound complex formation / binding of a second iron in ESI-MS [1]: formed a two-iron complex with PHD2 | PHD2 inhibition in initial two-concentration screening (PHD2): weak PHD2 inhibitors

O=C(O)CNC(=O)c1nc(Cl)c2ccccc2c1O [BIQ, 2-(1-chloro-4-hydroxyisoquinoline-3-carboxamido)acetic acid]
Cell-based activity HIF-1α Induction (HIF-1α [3]): Active

CC(=O)N(O)CCCCCNC(=O)CCC(=O)N(O)CCCCCNC(=O)CCC(=O)N(O)CCCCCN [DFO, deferoxamine]
HIF-1α stabilization (HIF-1α [3]): induced HIF-1α stabilization | HIF-1α stabilization in presence of Fe(II) (HIF-1α [3]): HIF-1α stabilization was not observed

O=C(O)/C=C\C(=O)NNC(=O)c1ccccn1 [Compound 4]
PHD2 inhibition in initial two-concentration screening (PHD2): weak PHD2 inhibitors

O=C(O)/C=C/C(=O)NNC(=O)c1ccccn1 [Compound 5]
HIF-1α upregulation (HIF-1α [2]): upregulated HIF-1α, but to a lesser extent than its ester | PHD2-iron-compound complex formation / binding of a second iron in ESI-MS [1]: only bound to one iron

O=C(O)CCC(=O)NNC(=O)c1cc2ccccc2cn1 [Compound 11]
HIF-1α levels, free carboxylate compounds (HIF-1α [3]; human hepatoma Hep3B cells, free acid form): did not up-regulate HIF-1α levels | ESI-MS competition with NOG for binding to PHD2 [1]: compete effectively with NOG for binding to PHD2

— PMC4677462 (Organic & biomolecular chemistry, 2012)
